One block for each compound: values may come before it. The source made the active and inactive calls. The calls are words filed in the database; no cut-off is given here.
Columns and labels:
[1] = Irreversible inhibition of hepatitis C virus NS5B polymerase; set-up: species or system Hepacivirus hominis
Hepatitis C virus = assay: Antiviral activity against HCV by cell based replicon assay; assay type: functional, organism-based, Hepacivirus hominis
Cytochrome P450 2C9 = Cytochrome P450 2C9 (Homo sapiens, UniProt P11712); assay: Inhibition of CYP2C9 up to 30 uM; assay type: ADME
Sequence of Cytochrome P450 2C9 (P11712 whole entry): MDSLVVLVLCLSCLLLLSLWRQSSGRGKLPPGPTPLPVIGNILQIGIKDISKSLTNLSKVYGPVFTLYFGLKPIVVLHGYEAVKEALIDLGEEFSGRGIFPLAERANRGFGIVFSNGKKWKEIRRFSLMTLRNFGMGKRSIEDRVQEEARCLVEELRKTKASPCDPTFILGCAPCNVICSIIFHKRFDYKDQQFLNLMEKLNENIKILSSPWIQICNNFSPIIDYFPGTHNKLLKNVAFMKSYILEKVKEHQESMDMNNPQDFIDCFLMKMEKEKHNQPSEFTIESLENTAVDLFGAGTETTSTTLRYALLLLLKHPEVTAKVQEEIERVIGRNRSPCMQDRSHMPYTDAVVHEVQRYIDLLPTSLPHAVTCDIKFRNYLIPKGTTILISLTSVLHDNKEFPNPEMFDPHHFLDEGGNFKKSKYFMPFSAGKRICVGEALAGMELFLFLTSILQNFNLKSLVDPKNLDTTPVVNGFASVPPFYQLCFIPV

Cytochrome P450 2D6 = Cytochrome P450 2D6 (Homo sapiens, UniProt P10635); assay: Inhibition of CYP2D6 up to 30 uM; assay type: ADME
Sequence of Cytochrome P450 2D6 (P10635 whole entry): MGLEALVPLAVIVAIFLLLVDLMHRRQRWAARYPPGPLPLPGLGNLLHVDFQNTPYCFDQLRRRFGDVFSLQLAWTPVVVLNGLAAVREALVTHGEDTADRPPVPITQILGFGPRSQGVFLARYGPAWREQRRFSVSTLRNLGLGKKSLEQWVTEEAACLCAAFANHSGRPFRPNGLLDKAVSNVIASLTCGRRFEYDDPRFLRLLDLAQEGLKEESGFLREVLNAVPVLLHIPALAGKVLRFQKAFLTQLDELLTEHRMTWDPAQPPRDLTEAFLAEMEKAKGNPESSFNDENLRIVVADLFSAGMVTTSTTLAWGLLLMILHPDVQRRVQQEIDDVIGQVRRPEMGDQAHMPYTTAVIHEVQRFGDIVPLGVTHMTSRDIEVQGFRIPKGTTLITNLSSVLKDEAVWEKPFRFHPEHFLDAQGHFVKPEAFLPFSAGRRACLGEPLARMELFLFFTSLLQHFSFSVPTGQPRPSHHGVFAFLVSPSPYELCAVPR

Plasma [2] = assay: Metabolic stability in human plasma up to 3 hrs; assay type: ADME, cell-free
[3] = Mutagenic activity in micronuclei assessed as induction of chromosomal damage
[4] = Half life in rat at 10 mg/kg, iv; assay type: ADME, organism-based; set-up: dose 10 mg/kg, route intravenous; conditions: in vivo
Procedure, shortened: (§1)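 Single-dose pharmacokinetics: rats were dosed at 10 mg/kg, and monkeys and dogs at 3 mg/kg. Oral AUC, clearance, half-life and bioavailability were determined. All doses were given in 0.4% MC vehicle.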

[5] = Oral bioavailability in monkey at 3 mg/kg; assay type: ADME, organism-based, Macaca mulatta; conditions: rhesus monkey, in vivo; procedure, shortened: as §1
[6] = AUC in rat at 10 mg/kg, po; assay type: ADME, organism-based; set-up: dose 10 mg/kg, route oral; conditions: plasma; procedure, shortened: as §1
Plasma [7] = assay: Metabolic stability in rat plasma up to 3 hrs; assay type: ADME, cell-free
[8] = Clearance in rat at 10 mg/kg; assay type: ADME, organism-based; set-up: dose 10 mg/kg; conditions: in vivo; procedure, shortened: as §1
[9] = Half life in dog at 3 mg/kg, iv; assay type: ADME, organism-based, Canis lupus familiaris; set-up: dose 3 mg/kg, route intravenous; conditions: in vivo; procedure, shortened: as §1
[10] = Oral bioavailability in rat at 10 mg/kg; assay type: ADME, organism-based; conditions: in vivo; procedure, shortened: as §1
[11] = Drug level in rat liver at 10 mg/kg, iv after 6 hrs; assay type: ADME, organism-based; set-up: dose 10 mg/kg, route intravenous; conditions: read-out: Drug uptake
[12] = Induction of cytochrome P450 activity at 10 uM; assay type: ADME
[13] = Clearance in monkey at 3 mg/kg; assay type: ADME, organism-based, Macaca mulatta; set-up: dose 3 mg/kg; conditions: rhesus monkey, in vivo; procedure, shortened: as §1
Salmonella typhimurium [14] = assay: Mutagenic activity in Salmonella typhimurium by mini-AMES test in absence of S9 fraction; assay type: toxicity, organism-based; conditions: salmonella enterica subsp. enterica serovar typhimurium
Plasma [15] = assay: Metabolic stability in dog plasma up to 3 hrs; assay type: ADME, cell-free, Canis lupus familiaris
[16] = Clearance in dog at 3 mg/kg; assay type: ADME, organism-based, Canis lupus familiaris; set-up: dose 3 mg/kg; conditions: in vivo; procedure, shortened: as §1
[17] = Half life in monkey at 3 mg/kg, iv; assay type: ADME, organism-based, Macaca mulatta; set-up: dose 3 mg/kg, route intravenous; conditions: rhesus monkey, in vivo; procedure, shortened: as §1
Plasma [18] = assay: Metabolic stability in monkey plasma up to 3 hrs; assay type: ADME, cell-free, Macaca mulatta; conditions: rhesus monkey
Cytochrome P450 3A4 = Cytochrome P450 3A4 (Homo sapiens, UniProt P08684); assay: Inhibition of CYP3A4 up to 30 uM; assay type: ADME
Sequence of Cytochrome P450 3A4 (P08684 whole entry): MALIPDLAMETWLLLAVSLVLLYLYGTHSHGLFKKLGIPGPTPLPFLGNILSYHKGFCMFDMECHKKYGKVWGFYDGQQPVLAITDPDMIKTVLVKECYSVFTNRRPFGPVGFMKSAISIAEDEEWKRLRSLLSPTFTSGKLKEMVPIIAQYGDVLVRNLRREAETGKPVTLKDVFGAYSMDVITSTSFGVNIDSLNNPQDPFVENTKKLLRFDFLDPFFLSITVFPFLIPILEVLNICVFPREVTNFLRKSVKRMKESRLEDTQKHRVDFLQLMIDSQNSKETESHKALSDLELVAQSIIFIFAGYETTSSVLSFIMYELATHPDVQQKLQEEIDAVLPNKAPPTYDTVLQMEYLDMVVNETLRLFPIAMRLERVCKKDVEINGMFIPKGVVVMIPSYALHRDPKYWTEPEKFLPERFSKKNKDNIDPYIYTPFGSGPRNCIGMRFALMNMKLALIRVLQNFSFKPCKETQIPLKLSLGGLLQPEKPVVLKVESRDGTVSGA

[19] = Oral bioavailability in dog at 3 mg/kg; assay type: ADME, organism-based, Canis lupus familiaris; conditions: in vivo; procedure, shortened: as §1
Salmonella typhimurium [20] = assay: Mutagenic activity in Salmonella typhimurium by mini-AMES test in presence of S9 fraction; assay type: toxicity, organism-based; conditions: salmonella enterica subsp. enterica serovar typhimurium
[21] = AUC in dog at 3 mg/kg, po; assay type: ADME, organism-based, Canis lupus familiaris; set-up: dose 3 mg/kg, route oral; conditions: plasma; procedure, shortened: as §1
[22] = AUC in monkey at 3 mg/kg, po; assay type: ADME, organism-based, Macaca mulatta; set-up: dose 3 mg/kg, route oral; conditions: rhesus monkey, plasma; procedure, shortened: as §1
Lupus La protein = biological target: T1, Lupus La protein (Homo sapiens, UniProt P05455); assay: Binding affinity to human La antigen by NMR based ALARM assay; assay type: ADME
T1 sequence (P05455 whole entry): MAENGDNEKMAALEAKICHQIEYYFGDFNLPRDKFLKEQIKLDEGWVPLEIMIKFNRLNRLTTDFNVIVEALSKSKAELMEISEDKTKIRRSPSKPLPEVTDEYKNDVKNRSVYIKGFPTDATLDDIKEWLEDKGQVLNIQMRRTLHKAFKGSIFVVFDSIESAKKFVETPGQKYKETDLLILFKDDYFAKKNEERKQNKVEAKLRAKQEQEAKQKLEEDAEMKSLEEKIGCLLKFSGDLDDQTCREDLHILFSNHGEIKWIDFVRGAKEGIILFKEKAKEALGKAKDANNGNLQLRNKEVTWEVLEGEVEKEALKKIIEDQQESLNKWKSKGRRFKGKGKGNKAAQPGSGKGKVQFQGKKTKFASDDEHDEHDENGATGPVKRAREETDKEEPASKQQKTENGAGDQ
Procedure, shortened: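 NMR-based ALARM assay. The compound was incubated with human La antigen, and NMR was used to monitor reaction with the antigen's reactive thiols.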

Hepacivirus hominis = assay: Binding affinity to hepatitis C virus NS5B polymerase assessed as covalent bonding with cysteine-366 residue by mass spectroscopy analysis

Compound: Cc1ccc2c(c1)c(-c1ccc(C)[nH]c1=O)c(C(=O)NS(=O)(=O)C1CC1)n2Cc1cc([N+](=O)[O-])ccc1F
IC50 [1]: 12 nM
EC50 (Hepatitis C virus): 9 nM

Compound: Nc1cc(Cn2c(C(=O)O)c(-c3ccc[nH]c3=O)c3cc(Cl)ccc32)ccn1
IC50 [1]: 53 nM

Compound: CCc1ccc2c(c1)c(-c1ccc[nH]c1=O)c(C(=O)NS(=O)(=O)C1CC1)n2Cc1cc(S(N)(=O)=O)c(Cl)cc1Cl
IC50 [1]: 6 nM
EC50 (Hepatitis C virus): 1400 nM

Compound: CCc1ccc2c(c1)c(-c1ccc[nH]c1=O)c(C(=O)O)n2Cc1cc([N+](=O)[O-])ccc1F
inhibition (INH) (Cytochrome P450 2C9): Not Active
inhibition (INH) (Cytochrome P450 2D6): Not Active
Stability (Plasma [2]): Stable
Activity [3]: Non-toxic
half-life [4]: 8.2 h
bioavailability [5]: 30%
AUC [6]: 18 µM·h
Stability (Plasma [7]): Stable
clearance [8]: 8 mL/min/kg
half-life [9]: 1.2 h
bioavailability [10]: 37%
concentration at 6 h [11]: 460 nM
Activity [12]: Not Active
clearance [13]: 10 mL/min/kg
Activity (Salmonella typhimurium [14]): Non-toxic
Stability (Plasma [15]): Stable
clearance [16]: 10 mL/min/kg
half-life [17]: 1.3 h
Stability (Plasma [18]): Stable
inhibition (INH) (Cytochrome P450 3A4): Not Active
bioavailability [19]: 95%
Activity (Salmonella typhimurium [20]): Non-toxic
IC50 [1]: 5 nM
AUC [21]: 11 µM·h
AUC [22]: 3.4 µM·h
Activity (Lupus La protein): Not Active
EC50 (Hepatitis C virus): 1 nM

Compound: Cc1ccc2c(c1)c(-c1ccc[nH]c1=O)c(C(=O)NS(=O)(=O)C1CC1)n2Cc1c(F)c(F)cc(S(C)(=O)=O)c1F
IC50 [1]: 14 nM
EC50 (Hepatitis C virus): 270 nM

Compound: Cc1ccc2c(c1)c(-c1ccc[nH]c1=O)c(C(=O)NS(C)(=O)=O)n2Cc1cc([N+](=O)[O-])ccc1F
AUC [6]: 0.19 µM·h
Activity (Hepacivirus hominis): Active
IC50 [1]: 6 nM
EC50 (Hepatitis C virus): 1 nM

Compound: CCc1ccc2c(c1)c(-c1ccc[nH]c1=O)c(C(=O)NS(=O)(=O)C1CC1)n2Cc1cc(S(C)(=O)=O)c(Cl)cc1F
IC50 [1]: 2 nM
EC50 (Hepatitis C virus): 60 nM

Compound: O=C(NS(=O)(=O)C1CC1)c1c(-c2ccc[nH]c2=O)c2ccccc2n1Cc1cc([N+](=O)[O-])ccc1F
IC50 [1]: 4 nM
EC50 (Hepatitis C virus): 6 nM

More lines, main results first:

IC50 [1]: 14 nM
EC50 (Hepatitis C virus): 3400 nM
Compound: Cc1ccc2c(c1)c(-c1ccc[nH]c1=O)c(C(=O)NS(=O)(=O)C1CC1)n2Cc1cc([S+]([O-])C(F)(F)F)ccc1Cl (stereo not given)

IC50 [1]: 5 nM
EC50 (Hepatitis C virus): 550 nM
Compound: Cc1ccc2c(c1)c(-c1ccc[nH]c1=O)c(C(=O)NS(=O)(=O)C1CC1)n2Cc1cc(S(N)(=O)=O)ccc1F

IC50 [1]: 6 nM
EC50 (Hepatitis C virus): 580 nM
Compound: Cc1ccc2c(c1)c(-c1ccc[nH]c1=O)c(C(=O)NS(=O)(=O)C1CC1)n2Cc1cc(S(C)(=O)=O)ccc1F

IC50 [1]: 9 nM
EC50 (Hepatitis C virus): 220 nM
Compound: Cc1ccc2c(c1)c(-c1ccc[nH]c1=O)c(C(=O)NS(=O)(=O)C1CC1)n2Cc1cc(C#N)ccc1F

AUC [6]: 0.35 µM·h
IC50 [1]: 7 nM
EC50 (Hepatitis C virus): 4 nM
Compound: Cc1cc2c(-c3ccc[nH]c3=O)c(C(=O)NS(=O)(=O)C3CC3)n(Cc3cc([N+](=O)[O-])ccc3F)c2cc1F

IC50 [1]: 4 nM
EC50 (Hepatitis C virus): 2 nM
Compound: O=C(NS(=O)(=O)C1CC1)c1c(-c2ccc[nH]c2=O)c2cc(C(F)(F)F)ccc2n1Cc1cc([N+](=O)[O-])ccc1F

AUC [6]: 0.17 µM·h
IC50 [1]: 4 nM
Activity (Lupus La protein): Not Active
EC50 (Hepatitis C virus): 1 nM
Compound: CCc1ccc2c(c1)c(-c1ccc[nH]c1=O)c(C(=O)NS(=O)(=O)C1CC1)n2Cc1cc([N+](=O)[O-])ccc1F
Activity [3]: Non-toxic
Activity (Salmonella typhimurium [14]): Non-toxic
Activity (Salmonella typhimurium [20]): Non-toxic

IC50 [1]: 4 nM
EC50 (Hepatitis C virus): 140 nM
Compound: Cc1ccc2c(c1)c(-c1ccc[nH]c1=O)c(C(=O)NS(=O)(=O)C1CC1)n2Cc1cc(C(N)=O)ccc1F

IC50 [1]: 6 nM
Compound: Cc1ccc2c(c1)c(-c1ccc[nH]c1=O)c(C(=O)NS(=O)(=O)C1CC1)n2Cc1cc(F)ccc1F
